The species entered for one assay is Oryctolagus cuniculus. The experiment in a line: Calcium channel-blocking activity by determined by ability to antagonize calcium-induced contractions of isolated rabbit aortic strips. Type of assay: functional. To be noted: Aorta, read-out: pA2 (converted). The method, boiled down:
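Rabbit aortic strips were bathed in turn in CaCl2-containing buffer, CaCl2-free buffer, then depolarizing (KCl) CaCl2-free buffer. Cumulative CaCl2 addition induced contractions, recorded with force-displacement transducers. Responses were compared without and with 1–100 nM test compound. pA2 was calculated by the Van Rossum method from at least three tissues.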

The subject of assay [1] is Rattus norvegicus. Nature of the assay: Antihypertensive activity expressed as change in mean arterial blood pressure (MABP) in spontaneously hypertensive rats (SHR),at 0.5-2h after 30 mg/kg oral administration. Type of assay: functional, Artery. An outline of the steps:
(§1)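 Adult male SHR, catheter implanted in carotid artery or abdominal aorta under anesthesia at least 24 h before dosing. Baseline pressure recorded 1-1.5 h. Compound given orally at 30 mg/kg as solution or suspension in 0.5% Tween 80/distilled H2O (v/v) or other vehicle. MABP read at 0.5, 1, 1.5, 2, 3, 4, 5 and 6 h. Average percent change from predose calculated per period. Paired one-tailed t test, p < 0.05. n = 3-6 rats unless noted.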

The subject of assay [2] is Rattus norvegicus. The experiment in a line: Antihypertensive activity expressed as change in mean arterial blood pressure (MABP) in spontaneously hypertensive rats (SHR), at 3-6h after 30 mg/kg oral administration. In kind it is functional, Artery. The method, boiled down:
as §1

These results are taken from ChEMBL document CHEMBL1125890, “Synthesis, calcium-channel-blocking activity, and antihypertensive activity of 4-(diarylmethyl)-1-[3-(aryloxy)propyl]piperidines and structurally related compounds” (J Med Chem, 1991).

Turning to `COc1cc(C(C)=O)ccc1OCCCN1CCC(C(C#N)(c2ccc(F)cc2)c2ccc(F)cc2)C1` (configuration not stated), the Kb in the assay listed under Oryctolagus cuniculus was 6.31 nM. The figures for the Change with Rattus norvegicus [1] and in the assay on Rattus norvegicus [2] were -2% and 1%, respectively.

`COc1cc(C(C)=O)ccc1OCCCN1CCC(CC(c2ccc(F)cc2)c2ccc(F)cc2)CC1`: the Kb in the assay listed under Oryctolagus cuniculus is 3.16 nM. The results for the Change in the assay with Rattus norvegicus [1] and in the assay on Rattus norvegicus [2] were -13% and -10%, respectively.

`COc1cc(C(C)=O)ccc1OCCCN1CCC(C(c2ccc(F)cc2)C2CCCCC2)CC1` (configuration not stated): in the assay filed under Oryctolagus cuniculus, the Kb was 5.01 nM. The results for the Change in the assay with Rattus norvegicus [1] and in the assay on Rattus norvegicus [2] were 3% and -6%, respectively.

Regarding `COc1cc(C(C)=O)ccc1OCCCN1CCC(C(NC(C)=O)(c2ccc(F)cc2)c2ccc(F)cc2)CC1`, in the assay filed under Oryctolagus cuniculus, the Kb is 63.1 nM. For the same compound, the Change with Rattus norvegicus [1] is listed as -3%; in the assay on Rattus norvegicus [2], -7%.

Regarding `COc1cc(C(C)=O)ccc1OCCCCCN1CCC(C(c2ccc(F)cc2)c2ccc(F)cc2)CC1`, the Kb in the assay filed under Oryctolagus cuniculus is 3.16 nM. Also, the Change with Rattus norvegicus [1] is on record as -5%; in the assay with Rattus norvegicus [2], -13%.

`Fc1ccc(C(c2ccc(F)cc2)C2CCN(CCCSc3ccccc3)CC2)cc1`: the Kb in the assay filed under Oryctolagus cuniculus was 3.16 nM. The results for the Change in the assay on Rattus norvegicus [1] and in the assay with Rattus norvegicus [2] were -5% and -3%, respectively.

Take `CC(=O)Nc1ccc(OCCCN2CCC(C(c3ccc(F)cc3)c3ccc(F)cc3)CC2)cc1`: in the assay listed under Oryctolagus cuniculus, the Kb is 12.6 nM. Moreover, the Change with Rattus norvegicus [1] and with Rattus norvegicus [2] was -12% in each case.

Regarding `Fc1ccc(OCCCN2CCC(C(c3ccc(F)cc3)c3ccc(F)cc3)CC2)cc1`, in the assay listed under Oryctolagus cuniculus, the Kb was 1.26 nM. For the same compound, the Change is -2% in the assay on Rattus norvegicus [1] and -6% with Rattus norvegicus [2].

As for `COc1cc(C(C)=O)ccc1OCCCN1CCCC(CC(C#N)(c2ccc(F)cc2)c2ccc(F)cc2)C1` (configuration not stated), in the assay filed under Oryctolagus cuniculus, the Kb was 12.6 nM. For the same compound, the Change in the assay on Rattus norvegicus [1] is on record as 2%; in the assay on Rattus norvegicus [2] it was -5%.

Turning to `COc1ccc([C@@H]2Sc3ccccc3N(CCN(C)C)C(=O)[C@@H]2OC(C)=O)cc1` [DILTIAZEM], in the assay filed under Oryctolagus cuniculus, the Kb was 20 nM. Further, the Change in the assay with Rattus norvegicus [1] is listed as -14%; in the assay with Rattus norvegicus [2], -13%.

`Fc1ccc(C(c2ccc(F)cc2)N2CCN(C/C=C/c3ccccc3)CC2)cc1` [FLUNARIZINE]: the Kb in the assay listed under Oryctolagus cuniculus is 5.01 nM. The Change with Rattus norvegicus [1] and with Rattus norvegicus [2] was -1% throughout.

Take `Cc1cccc(C)c1NC(=O)CN1CCN(CCCC(c2ccc(F)cc2)c2ccc(F)cc2)CC1` [LIDOFLAZINE]: the Kb in the assay filed under Oryctolagus cuniculus is 31.6 nM. Also, the Change with Rattus norvegicus [1] and in the assay on Rattus norvegicus [2] was -9% each time.

For the compound `COC(=O)C1=C(C)NC(C)=C(C(=O)OC)C1c1ccccc1[N+](=O)[O-]` [NIFEDIPINE], the Kb in the assay listed under Oryctolagus cuniculus was 0.158 nM. In addition, the Change with Rattus norvegicus [1] is reported as -30%; in the assay with Rattus norvegicus [2] it was -35%.

Regarding `COc1ccc(CCN(C)CCCC(C#N)(c2ccc(OC)c(OC)c2)C(C)C)cc1OC` (configuration not stated) [VERAPAMIL], the Kb in the assay filed under Oryctolagus cuniculus was 10 nM. For the same compound, the figures for the Change in the assay with Rattus norvegicus [1] and with Rattus norvegicus [2] were -19% and -22%, respectively.
